High-throughput results (PubChem)
A selection: hits, their analogues and other compounds. The true share with any hit is near 3.8%.
NS3 helicase inh: inhibitors of HCV NS3 helicase, primary screen, biochemical, Cy5 molecular beacon fluorescence; inhibition, % at 10.9 µM; AID 1800, 2009; 290,000 compounds, 0.56% hits; NS3 helicase DNA unwinding;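 active = inhibition above the mean of all tested compounds plus 3 SD, set per campaign, cut at about 35% in these data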;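 also: 0% = DMSO wells and 100% = thioflavine S control wells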
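Control set: DMSO versus 110 µM thioflavine S; Material: NS3 helicase fragment of HCV; Measured by: Cy5 fluorescence at 0 and 60 min, beacon hairpin quenching; Read-out basis: percent inhibition from t60/t0 fluorescence ratio; Times: reaction time 60 min, 25 °C; Repeats: single replicate; Compound dosing: single dose, 10.9 µM nominal final, DMSO 0.8% final.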
Hep lipid drop: inhibitors of hepatocyte lipid droplet formation, primary screen, imaging, high-throughput imaging, BODIPY stain. AML12 mouse hepatocytes, oleate lipid droplets. inhibition, % at 6.5 µM. 240,000 compounds, 0.4% hits. AID 1656, 2009;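 active = lipid droplet intensity inhibited by at least 50%, with more than 500 cells counted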
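Assay system: AML12 hepatocytes (mouse); Probe or stimulus: oleic acid at 100 µM to induce lipid droplet formation; Dosing: compound at 6.5 µM only; Schedule: compound with oleate, overnight; Detection: fluorescence imaging, 20x objective, two fields per well; Measure: % inhibition of lipid droplet signal.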
HSP90 refold inh: HSP90 inhibitors, primary screen, cell lysate, luminescence | Heat shock protein HSP 90 (rabbit reticulocyte lysate; luciferase refolding) | Rabbit reticulocyte lysate, luciferase refolding luminescence, 3 h | inhibition, % at 5.6 µM | 290,000 compounds, 0.91% hits | AID 1789, 2009;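 active = inhibition above the screen-wide mean plus 3 SD, computed separately per campaign, cut at about 16% in these data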;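 also: 0% = DMSO wells and 100% = 60 µM geldanamycin wells; inhibitors lower the luminescence because luciferase stays unfolded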
HSF-1 act: HSF-1 activators, primary screen, NIH3T3-HGL cells, MG132 stress, luminescence, single point; activation, % at 9 µM; AID 504408, 2011; 300,000 compounds, 1.7% hits; NIH3T3-HGL HSF-1 luciferase reporter, 8 h; 100% = twice DMSO control signal;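 active = mean replicate activation of at least 50% with a set share of replicates each reaching 50%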;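 also: 0% = median of the neutral control wells and 100% = twice that signal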
HSF1 inhib: HSF1 inhibitors in luciferase reporter cells, primary screen, cell-based, NIH3T3, luminescence | NIH3T3-HGL HSE-luciferase, MG132-induced, luminescence 8 h; stronger effect = lower value | activity change, negative = inhibition, % at 7.5 µM (by protocol) | 300,000 compounds, 0.77% hits | AID 2098, 2009;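 active = more than half of replicate wells show activity change below -50%, luminescence cut by over half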;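 also: luciferase reports HSF-1 transcriptional activity via heat shock element; 0% = median of DMSO wells and -100% = zero luminescence signal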
* marks the source's active call; other numbers are inactive results; . = no result shown.

SMILES	NS3 helicase inh	Hep lipid drop	HSP90 refold inh	HSF-1 act	HSF1 inhib
CC(=O)Cn1c(=O)oc2ccccc21	3	-12	-2	8	-10
COc1cc(NC(=O)CN(C)S(=O)(=O)c2ccc3c(c2)CC(C)N3C(C)=O)cc(OC)c1 (stereo not drawn)	-4	-28	4	-88	-84*
Cc1ccc2c(C(=O)CSc3ccccc3)c(C)[nH]c2c1	2	-6	-3	55*	24
CCN1CCN(c2cc(C)c3cc(NC(=S)N(C)Cc4ccccc4)ccc3n2)CC1	-66	-20	-2	-1	0
CCSCc1nnc(SCC(=O)Nc2nc(C)cs2)n1C	5	.	1	18	3
Fc1ccc(Nc2nc(N3CCOCC3)nc(N3CCOCC3)n2)cc1Cl	-7	-12	0	4	-7
Cc1nc(OCC(C)C)c2sc3nc4c(cc3c2n1)COC(C)(C)C4	0	18	-2	30	1
COc1ccc(N(CC(=O)NC2CCCCC2)C(=O)c2ccc(C)s2)cc1OC	-3	-8	-2	71*	20
CCOc1ccc(OCCn2nnc3ccccc3c2=O)cc1	-2	-10	-3	83*	46
CCc1nc2ccc(C(=O)NCCc3ccccc3OC)cc2nc1CC	0	-7	4	-3	2
CCC(=O)Nc1ccc(C(=O)OCc2ccccc2Cl)cc1	-6	4	-5	116*	61
COc1ccc(-c2nnc(SCC(=O)/C(C#N)=C(\C)N)o2)cc1	5	.	4	81*	63
CCN1/C(=C(\O)c2ccccc2)C(=O)c2ccccc2S1(=O)=O	16	3	1	-78	-70*
O=C(Nc1ccc(-c2nc3ncccc3o2)cc1)c1ccc([N+](=O)[O-])o1	11	-6	2	151*	104
COc1ccc(S(=O)(=O)c2c(O)c3ccc(C(=O)Nc4ccc(F)cc4F)cc3[nH]c2=O)cc1	8	2	-2	-5	-3
COc1ccccc1N(CC(=O)NCCN1CCOCC1)S(=O)(=O)c1ccccc1	-4	1	6	-19	-13
CC1C(C#N)=C(SCC(N)=O)NC2=C1C(=O)CC(C)(C)C2 (stereo not drawn)	-8	-2	-2	-1	3
Cc1nc(N2CCN(C)CC2)c2sc(=S)n(-c3ccccc3)c2n1	2	4	-1	13	7
C=Cc1cccc(NC(=O)COc2ccccc2)c1	2	-4	-3	57*	23
Cc1cc(=O)cc(C)n1-c1ccccc1Br	-8	0	-1	-3	-13
COc1ccc(C2NC(=S)NC3=C2N2CCC3CC2)cc1 (stereo not drawn)	-2	0	-2	-7	0
CCc1cc(=O)oc2c(CN3CCN(C)CC3)c(O)ccc12	4	-3	5	4	7
COC(=O)c1ccc(COc2ccc(C)c(C)c2)o1	3	-1	17*	45	22
CCOc1ccc(-c2nc3c(s2)CCc2onc(-c4ccc(OC)cc4)c2-3)cc1	.	.	.	-15	-6
COc1ccc(CNC(=O)C/C(C)=N/NC(=O)c2cnccn2)cc1	0	3	3	-4	0
SMILES	NS3 helicase inh	Hep lipid drop	HSP90 refold inh	HSF-1 act	HSF1 inhib
CCN(CC)c1nc2cc(C)ccc2cc1/C=C(\C#N)C(N)=O	4	-1	-1	39	-4
O=C(/C=C/Nc1ccc(F)cc1F)c1cccs1	-2	2	-3	77*	30
COC(=O)c1sc(NC(=O)c2ccc(C)o2)nc1C	-4	15	10	-3	20
N=c1c2c(-c3ccccc3)c(-c3ccccc3)n(Cc3ccco3)c2ncn1CCCN1CCOCC1	-42	13	1	102*	49
COc1ccc(NC(=O)c2ccco2)c(NC(=O)c2ccc([N+](=O)[O-])cc2)c1	15	-14	2	-2	1
CN(C(=O)CCS(=O)(=O)c1cc2c(cc1Cl)NC(=O)CO2)C1CCCCC1	7	-2	3	-19	-8
O=[N+]([O-])c1cccc(N(CC(O)CN2CCCCC2)S(=O)(=O)c2ccccc2)c1 (stereo not drawn)	-6	-9	-1	8	-3
O=C1OC(NC(=O)c2ccccc2)C(n2cc(CO)nn2)=C1Cl (stereo not drawn)	4	12	2	-67	-62*
COC/C=C/C1=CC2=CC(=O)C(C)(OC(=O)c3cnc4ccccc4n3)C(=O)C2=CN1c1ccccc1 (stereo not drawn)	.	19	.	7	8
Cc1ccc(C(=O)Cn2nnc3ccccc32)cc1C	-3	.	1	58*	30
COc1cccc(C(=O)c2c[nH]c(C(=O)NCc3ccco3)c2)c1	-1	27	0	-64	-56*
CCOc1nc(SC(C(C)=O)C(=O)Nc2ccccc2)nc(N(C)C)n1 (stereo not drawn)	0	3	-3	56*	34
Cc1cccc(OCC(=O)Nc2cc(C)ccc2O)c1	-16	18	-1	181*	130
O=c1c2c3c(sc2nc(NCCOCCO)n1Cc1ccco1)CCCCC3	-1	-4	3	-62	-62*
Cc1cccn2c(=O)nc(SCC(=O)N3N=C(c4cccs4)CC3c3ccc(F)cc3)nc12 (stereo not drawn)	.	.	.	95*	50
Cn1ncc(N=Cc2c(O)ccc3ccccc23)c1C(=O)Nc1cccc(Cl)c1	-4	-15	2	-7	-2
COc1ccc(Cl)cc1NC(=O)CN(C)C(C)C(=O)NC(=O)NC1CCCCC1 (stereo not drawn)	.	.	.	-17	-5
C=CCN(CC=C)CCOc1cccc(Oc2ccccc2)c1	-9	-12	2	9	7
CCOC(=O)c1cc2sccc2n1CC(=O)C(C)(C)C	8	-8	0	4	-7
O=C(COc1ccc(NC(=O)c2ccccc2)cc1)c1ccccc1	5	-1	-3	13	1
COCCNC(=O)COC(=O)c1cccnc1SC	2	-12	3	-4	0
CN(/C(=N\S(=O)(=O)c1ccccc1)c1ccccc1)c1ccc(O)cc1	4	15	2	59*	12
